From article PMC8486219 (Cancer Science, 2021)

Key:
MDA‐MB‐231 cells = assay: Real-time cell migration assay; assay type: cell-based, human; conditions: 2 h pretreatment, 1 µM TH1902 or 2 µM docetaxel, monitored 12 h
Summary of the method: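 MDA-MB-231 cells were transfected 24 h with scrambled or SORT1 siRNA, then pretreated 2 h with or without compound. Cells (25 000/well) were seeded serum-free into xCELLigence CIM plates (8 µm pores, underside gelatin-coated 0.15%, 1 h, 37°C), with serum-free medium below. After 30 min adhesion, impedance (Cell Index) was read hourly for 12 h. Duplicate wells, two experiments; one-way ANOVA with Dunnett at 10 h.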

MDA‐MB‐231‐Luc xenograft = assay: MDA-MB-231-Luc xenograft, intraperitoneal treatment; assay type: in vivo, mouse; conditions: i.p. docetaxel 15 mg/kg/wk (MTD), five cycles, CD-1 nude mice, bioluminescence
Summary of the method: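 MDA-MB-231-Luc cells (5 × 10^6 in HBSS) were injected s.c. into the right flank of female CD-1 nude mice under isoflurane. At ~100 mm3, mice received weekly i.p. vehicle, docetaxel 15 mg/kg, or test compound 50 mg/kg for five cycles. Tumor bioluminescence was monitored and expressed relative to each mouse's day-0 post-treatment value, as mean ± SEM (six mice/group).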

MDA‐MB‐231 xenograft = assay: MDA-MB-231 xenograft, intravenous treatment; assay type: in vivo, mouse
[1] = Preliminary pharmacokinetics after i.v. bolus; assay type: in vivo, mouse; conditions: CD-1 mice, single i.v. bolus TH1902 50 mg/kg
PD‐L1‐positive TNBC = conditions: phase 1b trial of 32 patients with PD-L1-positive TNBC; cited from earlier work

Row | Compound | Effect on cell migration (in words) (MDA‐MB‐231 cells) | Start of tumor relapse (MDA‐MB‐231‐Luc xenograft) [days] | Tumor growth at a quarter of the MTD (in words) (MDA‐MB‐231 xenograft; i.v. docetaxel 3.75 mg/kg or TH1902 8.75 mg/kg, n = 6 mice/group) | Restart of tumor growth (MDA‐MB‐231 xenograft; i.v. docetaxel 15 mg/kg/wk (MTD), three injections, n = 5 mice/group) [days] | free docetaxel exposure, fold lower than TH1902-associated docetaxel in plasma [1] | AUC of free (released) docetaxel after TH1902 dosing ([1]; plasma, UPLC/MS) [µM·h] | Cmax of free (released) docetaxel after TH1902 dosing ([1]; plasma, UPLC/MS) [µM] | response rate (PD‐L1‐positive TNBC) [%]
1 | CC(=O)O[C@@]12CO[C@@H]1C[C@H](O)[C@@]1(C)C(=O)[C@H](O)C3=C(C)[C@@H](OC(=O)[C@H](O)[C@@H](NC(=O)OC(C)(C)C)c4ccccc4)C[C@@](O)([C@@H](OC(=O)c4ccccc4)[C@H]21)C3(C)C [docetaxel] | inhibit cell migration | 46 | unaffected | 50 | approximately 37 fold | 15.5 | 7 | –
2 | Pembrolizumab: monoclonal anti‐PD‐1 antibody | – | – | – | – | – | – | – | 18.5
